# WT yeast gro inh = growth inhibition of WT strain, primary screen, mitochondrial fusion inhibitor project, WT and mutant strains, chemical genetic; mitochondrial fusion phenotypic screen; inhibition, % at 10 µM; hit rate 2.1% among 190,000; AID 1362, 2008; in the data active = inhibition above about 58%; tested in S. cerevisiae
# RAM network inh = inhibitors of the yeast RAM network, primary screen, dse1pr::URA3 reporter, 5-FOA selection | inhibition, % at 50 µM | hit rate 1.8% among 190,000 | S. cerevisiae dse1pr::URA3 reporter, 5-FOA growth OD615, 2 d; analog-sensitive cbk1-as2 kinase mutant strain;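 active = inhibition above a set limit, 3 SD over mean compound inhibition, cut at about 8.4% in these data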;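 note: 0% = DMSO-only wells with no growth and 100% = 10 µM 1-NA-PP1 full growth; inhibition rescues growth on 5-FOA so higher OD means more RAM inhibition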
# Yeast growth inh = growth inhibitors of yeast BB579 in restrictive medium, primary screen, yeast lifespan-shortening project, S. cerevisiae; hit rate 0.51% among 140,000; OD615, 48 h; inhibition, % at 10 µM;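 active = inhibition above a set limit, 3 SD over the mean compound inhibition, cut at about 44% in these data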
#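 Detection: OD615 turbidity measurement; Material: Saccharomyces cerevisiae DeaD strain BB579, replicative lifespan model yeast; Timing: 48 h exposure, 30 °C; Doses: single 10 µM dose; Medium: CSMM-D restrictive synthetic medium containing dextrose (glucose); Controls: amphotericin B at 10 µg/mL as positive control.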
# Yeast lifespan up = compounds extending yeast replicative lifespan, primary screen, S. cerevisiae, OD615 | hit rate 0.68% among 130,000 | inhibition of the nicotinamide effect, % at 10 µM | S. cerevisiae growth with nicotinamide; deaD strain in restrictive glucose medium;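 active = inhibition above a set limit, placed 3 SD over the median of all compounds, cut at about 26% in these data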;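 note: 0% = nicotinamide-treated wells and 100% = cells grown without nicotinamide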
#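 Assay system: DeaD-strain S. cerevisiae. Medium: CSMM-D glucose medium, restrictive. Reagent: nicotinamide, 1.5 mM, co-present with compound. Compound: 10 µM single point, 0.25% DMSO. Schedule: culture preincubation 4 h, compound exposure 48 h, both 30 °C. Detection: absorbance at 615 nm.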
# Cl transport mod = KCC2 cotransporter modulators, thallium flux, primary screen, cell-based, HEK293 KCC2, FluoZin-2 fluorescence, MLSMR; B-score of Tl+ flux slope (higher = more flux/activation; lower = inhibition) at 10 µM; hit rate 2.2% among 190,000; KCC2 cells, thallium flux FluoZin-2 fluorescence; AID 1456, 2008;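 active = thallium flux slope and its plate-corrected score both differing from the plate sample mean at a set confidence after two filtering rounds, in either direction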;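 note: slope of fluorescence scaled to starting intensity during 10 to 20 s after thallium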
# * hit, by the source's call; x = no result shown. The list is not random: actives were taken first. Their share in the collection is about 5.5%.
SMILES,WT yeast gro inh,RAM network inh,Yeast growth inh,Yeast lifespan up,Cl transport mod
O=C(c1ccc(Cl)cc1)C(Cn1cncn1)C(Sc1ccccc1)c1ccccc1 (configuration not stated),33,9.8*,-70,2,-0.71
Cc1ccc(SCC(=O)O/N=C(\N)c2cccc([N+](=O)[O-])c2)cc1,59*,1,-61,-12,x
CC12CCC(C(=O)NNc3ccc([N+](=O)[O-])cc3)(CC1=O)C2(C)C (configuration not stated),-1,0,-3,1,0.1
COc1ccc(/C=C(\C#N)C(=O)N2CCOCC2)cc1Br,-6,2,-14,48*,0.36
CC(C)(C)c1ccc(OCc2nc(-c3ccccn3)no2)c(Br)c1,80*,4,-8,-7,0.88
CC(C)Nc1nc(Oc2ccc(=O)n(-c3ccccc3)n2)nc(N(C)C)n1,x,x,x,x,0.018
COc1cc(/C=C2\SC(=O)N(c3ccccc3Cl)C2=O)cc([N+](=O)[O-])c1O,83*,1,x,x,-2.4
CCOC(=O)C1=C(CC)Nc2ccccc2N=C1NC(=O)c1ccc(S(=O)(=O)N(C)C)cc1,-13,2,-3,-8,x
COn1c(-c2ccc(Cl)cc2)nc2ccc(Cl)cc21,-1,11*,-9,-25,0.47
Cc1c(F)cccc1NS(=O)(=O)c1ccc2c(c1)NC(=O)CO2,0,2,x,x,0.22
COc1cc([N+](=O)[O-])ccc1NC(=O)C[n+]1ccccc1,2,1,4,0,1.5
Cc1ccc(C(C)C)c(OCCNC(=S)Nc2cccc3ccccc23)c1,72*,6,5,-14,x
O=C(C/C=N/OCc1ccc(Cl)cc1)c1cnc(-c2ccccc2)s1,-5,11*,-38,-18,1
CC(C)N(Cc1ccccc1)C(=S)NCc1ccccc1,34,3,x,x,0.38
O=C1c2ccccc2-c2n[nH]c(=O)c3ccc(N4CCCCC4)c1c23,63*,1,x,x,0.4
Oc1ccc(Cl)cc1-c1cc(-c2ccccc2)n[nH]1,59*,5,-40,-13,0.7
Cc1cc(C)nc(SCc2cc(=O)c(OC(=O)c3ccc(Cl)c([N+](=O)[O-])c3)co2)n1,26,2,-21,30*,-2.2
CC1=NOC(=O)/C1=C\c1ccc(-c2ccc(Br)cc2)o1,75*,6,x,x,-0.28
CC(=O)N1C=Cc2c(c(C)c3c([nH]c4ccccc43)c2C)C1,x,x,x,x,1.8
CCN(CC)S(=O)(=O)c1ccc(OC(C)C)c(NC(=O)c2c3c(nc4ccccc24)CCN(Cc2ccccc2)C3)c1,1,0,4,-6,-0.33
Cc1ccc(C)c(N2CCN(S(=O)(=O)c3c(C)noc3/C=C/N(C)C)CC2)c1,44,-1,-15,36*,-0.37
Cc1ccccc1OCCC(=O)Nc1ccc(Cl)cc1F,-5,-1,-31,-5,-0.4
CC(C)=CC(=O)OCc1cc([N+](=O)[O-])cc2c1OCOC2,-1,5,x,x,0.1
CC(C)(C)c1ccc(C(=O)NNc2ncccc2-n2cccc2)cc1,x,x,x,x,1.6
CC(/C=C1\N=C(SCc2ccccc2)SC1=O)=C\c1ccccc1,-9,9.9*,-17,1,1.1
SMILES,WT yeast gro inh,RAM network inh,Yeast growth inh,Yeast lifespan up,Cl transport mod
CCN(CC)c1cnn(C/C(=N\OC)c2ccc(Cl)cc2)c(=O)c1Br,8,2,26,-2,-3.7*
O=C(N/N=C/c1ccccc1Cl)c1nc2ccc([N+](=O)[O-])cc2c(=O)[nH]1,-5,10*,x,x,2.2
O=C(Nc1ccc(OC(=O)c2ccco2)cc1)c1ccco1,26,4,-24,-7,x
CC(=Nc1ccc2c(c1)nc(CO)n2C)C1=C(O)CC(C)(C)CC1=O,-7,1,-66,46*,x
O=c1c2ccccc2sn1-c1ccc(S(=O)(=O)N2CCCC2)cc1,-3,4,-9,0,x
N#Cc1nc(-c2ccco2)oc1N1CCN(c2ccccc2)CC1,x,6,-9,-12,x
CC(C)=C1C2CCC1C1C(=O)N(c3nc(-c4ccccc4)c(C)s3)C(=O)C21 (configuration not stated),59*,6,-17,9,-0.12
O=C1CC(=O)N(c2ccccc2)N1c1ccccc1,-8,2,-14,28*,0.93
COc1ccc(C(=O)O/N=C(\N)Cc2ccc(Cl)c(Cl)c2)cc1OC,94*,-1,-61,-3,-1.6
COc1cccc(-n2c(SCc3cc(=O)oc4cc(O)c(O)cc34)nc3ccccc3c2=O)c1,-8,3,-21,0,-0.86
Cc1cccn2cc(COc3ccc(-c4ccccc4)cc3)nc12,80*,0,x,x,-0.72
C=CCSc1nc(N)c(C(=O)Nc2ccccc2)cc1C#N,16,9.8*,7,-4,-0.46
COc1ccccc1NC(=O)N1CCC(c2nc3ccccc3o2)CC1,6,1,x,x,-0.052
Cc1ccc(S(=O)(=O)N(C)c2cc(S(=O)(=O)Nc3ccncc3)c(C)cc2C)cc1,-8,2,-36,5,1.5
COc1ccc(C(=O)Nc2cc(OC)c(Cl)cc2Cl)cc1,-19,5,x,x,-0.19
Cc1ccc(-c2nc(C)sc2CC(=O)Nc2cccc(C)c2C)cc1,-6,1,7,-2,0.43
COc1ccccc1C(=O)NC(=S)NNC(=O)c1sc2ccccc2c1Cl,5,1,3,-2,34*
Cc1ccc(-c2cccc(C(=O)NCc3ccccc3)n2)c2ccccc12,41,10*,-9,3,-0.47
Nc1nc(-c2ccccc2)c(N=Nc2cccc3ccccc23)s1,89*,5,-38,3,0.081
N#Cc1cc(-c2ccccc2)cnc1Sc1ccccc1,33,9.2*,-30,-16,0.067
CCN(CC)c1ccc(C(=O)OCC(=O)Nc2ccc3[nH]c(=O)[nH]c3c2)cc1,4,2,x,x,0.29
COc1ccccc1CP(=O)(c1ccccc1)c1ccccc1,16,2,-24,-1,1.1
CN1/C(=C\C=Nc2cc(S(=O)(=O)N3CCOCC3)ccc2N2CCOCC2)C(C)(C)c2ccccc21,4,3,3,-1,-1.3
O=C(CSc1ncn[nH]1)Nc1ccc(OCc2ccccc2)cc1,7,1,x,x,-0.46
O=C(COC(=O)c1ccc2c(c1)S(=O)(=O)N=C1CCCCCN12)NCCc1ccc(F)cc1,-5,1,x,x,-2
Cc1cc(N2C(=O)NC(=O)CC2C)c(C)cc1C(C)C (configuration not stated),-13,0,-16,3,0.016
COc1ccccc1NC(CC(=O)c1ccccc1)C(=O)OCC(=O)c1ccc(F)cc1 (configuration not stated),17,11*,-31,0,-3.5
CCN(CC)C(=O)Oc1nnc(SC(C)C)n1-c1ccc(Cl)cc1,x,x,x,x,-0.7
O=C(c1ccc(F)cc1)C1CCN(S(=O)(=O)c2ccccc2)CC1,10,3,x,x,0.39
